This passage reports inhibition, concentration and Activity results from ChEMBL document CHEMBL5653605, “Reduced VEGF production, angiogenesis, and vascular regrowth contribute to the antitumor properties of dual mTORC1/mTORC2 inhibitors” (Cancer Res, 2011).

Data set [1] addresses Eukaryotic translation initiation factor 4E-binding protein 1 (Homo sapiens) (UniProt Q13541). Description: Inhibition of 4E-BP1 phosphorylation at Ser 37/46 residues in serum deprived/insulin stimulated human OVCAR-3 cells harboring PTEN and wild type PI3K preincubated for 2 hrs followed by insulin stimulation and measured immediately by Western blot analysis. It is filed as cell-based. To be noted: dose 0.001-10 µM.

The subject of data set [2] is OVCAR-3. Nature of the data set: Inhibition of S6K at […] residues in serum deprived/insulin stimulated human OVCAR-3 cells harboring PTEN and wild type PI3K assessed as inhibition of s6 substrate phosphorylation at […] residue at 0.001 to 10 uM preincubated for 2 hrs followed by insulin stimulation and measured immediately by Western blot analysis. To be noted: dose 0.001-10 µM. It is filed as cell-based.

Data set [3] can be described thus: Drug concentration in nu/nu CD-1 mouse plasma xenografted with human GEO cells at 75 mg/kg administered for 14 days and measured 1 hr post last dose. The class given is ADME, organism-based. In general terms: Xenograft models place foreign cells or tissue in a host animal.
Data set [4] has as its system Pancreatic islet cell carcinoma. Description: Antitumor activity against pancreatic islet cell carcinoma in RIP-Tag2 mouse assessed as induction of apoptosis by measuring caspase-3 activation at 75 mg/kg, po bid administered via gavage and measured after 7 days by immunohistochemistry analysis. It is filed as functional, organism-based. As to conditions: time 7.0 day. In a few lines: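 RIP-Tag2 mice aged 9–10 weeks dosed by gavage BID for 7 days; vehicle Labrifil or water. Mice fixed by vascular perfusion, tumors cut into 60–80 µm sections. Proliferating cells stained for phospho-histone H3 and apoptotic cells for activated caspase-3. Sections imaged by fluorescence/confocal microscopy. Body weight checked daily, fluids given if loss exceeded 10%. 3–8 mice per group, SEM, ANOVA with Fisher PLSD.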

For data set [5] the test system is unchanged. Description: Antivascular activity against pancreatic islet cell carcinoma in RIP-Tag2 mouse assessed as appearance of empty basement membrane sleeves at 75 mg/kg, po bid administered via gavage and measured after 7 days by immunohistochemical staining based fluorescence microscopic analysis. It is filed as functional, organism-based. To be noted: time 7.0 day. In a few lines: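 For 7 days, RIP-Tag2 mice, 9–10 weeks old, received 75 mg/kg gavage BID, 200 mg/kg gavage QD, or 20 mg/kg ip QD. Perfusion-fixed tumors cut at 60–80 µm and stained for CD31 and type IV collagen basement membrane. Vessel area density from fluorescence images with threshold 30–50; sprouts and empty basement membrane sleeves examined by confocal microscopy. 3–8 mice/group; ANOVA, Fisher PLSD.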

Data set [6] concerns the target Proto-oncogene tyrosine-protein kinase receptor Ret (Homo sapiens) (UniProt P07949). Nature of the data set: Inhibition of RET (unknown origin) at 3 uM by Ambit Kinomescan assay relative to control.

Active and inactive are the calls of the source. Bounds are passed on as bounds.

Proto-oncogene tyrosine-protein kinase receptor Ret (Homo sapiens), sequence (P07949 whole entry): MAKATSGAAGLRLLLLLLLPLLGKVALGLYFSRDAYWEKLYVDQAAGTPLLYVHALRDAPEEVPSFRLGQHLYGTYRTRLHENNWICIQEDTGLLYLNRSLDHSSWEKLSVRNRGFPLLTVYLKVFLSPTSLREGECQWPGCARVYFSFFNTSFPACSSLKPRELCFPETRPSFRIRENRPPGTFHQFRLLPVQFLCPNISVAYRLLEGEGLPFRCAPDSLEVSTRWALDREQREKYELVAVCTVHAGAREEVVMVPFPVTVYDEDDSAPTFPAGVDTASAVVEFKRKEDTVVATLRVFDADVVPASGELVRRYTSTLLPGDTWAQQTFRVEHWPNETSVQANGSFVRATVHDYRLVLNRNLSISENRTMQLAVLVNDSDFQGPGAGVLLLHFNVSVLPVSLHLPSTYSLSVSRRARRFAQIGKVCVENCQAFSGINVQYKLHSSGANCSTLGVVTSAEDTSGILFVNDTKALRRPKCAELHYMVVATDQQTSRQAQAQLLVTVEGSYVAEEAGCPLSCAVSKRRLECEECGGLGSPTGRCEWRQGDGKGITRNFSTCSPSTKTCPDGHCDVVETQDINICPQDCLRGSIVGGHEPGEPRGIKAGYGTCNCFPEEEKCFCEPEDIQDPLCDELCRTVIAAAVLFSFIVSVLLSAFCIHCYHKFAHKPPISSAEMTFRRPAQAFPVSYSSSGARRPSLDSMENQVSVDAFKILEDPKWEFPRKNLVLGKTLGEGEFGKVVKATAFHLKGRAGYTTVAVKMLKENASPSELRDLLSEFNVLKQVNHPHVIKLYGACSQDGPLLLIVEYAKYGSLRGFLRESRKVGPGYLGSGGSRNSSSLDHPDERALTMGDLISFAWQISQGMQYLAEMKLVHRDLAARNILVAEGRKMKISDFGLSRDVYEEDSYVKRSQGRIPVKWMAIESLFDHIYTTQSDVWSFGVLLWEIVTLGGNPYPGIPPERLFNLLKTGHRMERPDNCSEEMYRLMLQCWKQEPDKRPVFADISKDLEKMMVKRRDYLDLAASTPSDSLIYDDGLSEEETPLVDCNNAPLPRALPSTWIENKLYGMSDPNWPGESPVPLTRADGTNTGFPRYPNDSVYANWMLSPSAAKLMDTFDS
Eukaryotic translation initiation factor 4E-binding protein 1 (Homo sapiens), sequence (Q13541 whole entry): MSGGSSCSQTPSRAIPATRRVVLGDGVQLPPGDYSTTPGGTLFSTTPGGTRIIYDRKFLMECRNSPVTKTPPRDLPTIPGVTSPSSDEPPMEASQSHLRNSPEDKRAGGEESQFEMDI

The inhibition is the share of the control response that was lost under treatment. As to `Nc1nccn2c1c(-c1cc3cccc(Cl)c3[nH]1)nc2[C@H]1CC[C@H](C(=O)O)CC1`, the inhibition result was “Dose-Dependent Effect” in data set [1] and > 90% in data set [6]. Also, in data set [2], the inhibition entry is “Active”. In data set [3], this compound returned a concentration at 337 h of 25.6 µM. Moreover, the outcome in data set [4] was Active. In addition, the result in data set [5] was inactive.
